Results collected from several papers.
Compare with care: the assays were run in different laboratories.
KDR: Vascular endothelial growth factor receptor 2 (KDR, Homo sapiens, UniProt P35968)
Histone acetyltransferase KAT6B: Histone acetyltransferase KAT6B (Homo sapiens, UniProt Q8WYB5)
PIK3CA: Phosphatidylinositol 4,5-bisphosphate 3-kinase catalytic subunit alpha isoform (PIK3CA, Homo sapiens, UniProt P42336)
Trpm7 F924W: Transient receptor potential cation channel subfamily M member 7 (Trpm7, Mus musculus, UniProt Q923J1, F924W)
PIK3CB: Phosphatidylinositol 4,5-bisphosphate 3-kinase catalytic subunit beta isoform (PIK3CB, Homo sapiens, UniProt P42338)
NOX5: NADPH oxidase 5 (NOX5, Homo sapiens, UniProt Q96PH1)
DNA polymerase catalytic subunit: DNA polymerase catalytic subunit (Human cytomegalovirus, UniProt P08546)

CC(=NNC(=O)c1ccncc1)c1ccc(Nc2nnc(-c3ccc(Cl)cc3)c3ccccc23)cc1
IC50 (KDR; cell-free assay, inhibitor): 148 nM

O=C(NS(=O)(=O)c1ccccc1-c1ccccc1)c1cc2ccc(OCCO)cc2o1
IC50 (Histone acetyltransferase KAT6B; enzyme activity, inhibitor, TR-FRET): 5940 nM

COc1cc2ncnc(N(C)c3ccc4c(c3)/C(=C/c3cccc(Cl)c3)C(=O)N4C)c2cc1OC
IC50 (PIK3CA; enzyme activity, inhibitor, ADP detection): > 1000 nM

c1ccc2c(c1)CCC[C@H]2Nc1nc2ccccc2[nH]1
IC50 (Trpm7 F924W; calcium signal): 5120 nM

Cc1cc(Br)cc2oc(C(=O)NS(=O)(=O)c3ccccc3-c3ccccc3)cc12
IC50 (Histone acetyltransferase KAT6B; enzyme activity, inhibitor, TR-FRET): 150 nM

O=C(O)Cc1csc(NC(=O)c2cc3ccccc3[nH]2)n1
IC50 (KDR; enzyme activity, inhibitor, ELISA): 1210 nM

COc1cc(C)c2cc(C(=O)NS(=O)(=O)c3ccc(-c4ccccc4)cc3)oc2c1
IC50 (Histone acetyltransferase KAT6B; enzyme activity, inhibitor, TR-FRET): 161 nM

CNC(=O)c1cnc(Nc2ccccc2C)c(NC(=O)c2cc(F)cc(C(F)(F)F)c2)c1
IC50 (Phosphatidylinositol 4,5-bisphosphate 3-kinase catalytic subunit alpha isoform (PIK3CA, Homo sapiens, UniProt P42336, H1047R); enzyme activity, inhibitor; with preincubation): 334 nM

N#Cc1ccc(COC[C@H]2O[C@@H](n3c(NCc4ccc(Cl)c(Cl)c4)nc4c(N)ncnc43)[C@H](O)[C@@H]2O)cc1
IC50 (Trpm7 F924W; calcium signal): 5580 nM

CCOc1ccccc1S(=O)(=O)NC(=O)c1cc2c(OC)cc(OC)cc2o1
IC50 (Histone acetyltransferase KAT6B; enzyme activity, inhibitor, TR-FRET): 309 nM

Cc1nc(Nc2ccc3c(c2)C(C)(C)C(=O)N3C)c2ccccc2n1
IC50 (PIK3CA; enzyme activity, inhibitor, ADP detection): 164 nM

CC(=NNC(N)=S)c1ccc(Nc2nnc(-c3ccc(Cl)cc3)c3ccccc23)cc1
IC50 (KDR; cell-free assay, inhibitor): 375 nM

O=c1oc(-c2ccco2)nc2ccccc12
IC50 (Cathepsin G (CTSG, Homo sapiens, UniProt P08311); enzyme activity, inhibitor, absorbance; pH 7.4): 840 nM

O=C(/C=C/c1ccc(O)c2oc(-c3ccc(O)c(O)c3)cc12)O[C@H](Cc1ccc(O)c(O)c1)C(=O)O
IC50 (YTH domain-containing protein 1 (Homo sapiens, UniProt Q96MU7); ligand displacement, FP): 29000 nM

COc1cc2ncnc(Nc3ccc4c(c3)/C(=C/c3ccccc3)C(=O)N4C)c2cc1OC
IC50 (PIK3CB; enzyme activity, inhibitor, ADP detection): 506 nM

CCCc1c(-c2ccccc2)nn(-c2ccccn2)c1O
IC50 (NOX5; enzyme activity, inhibitor): 2200 nM

COc1cc(C)c2cc(C(=O)NS(=O)(=O)c3cccc4ccc(C)nc34)oc2c1
IC50 (Histone acetyltransferase KAT6B; enzyme activity, inhibitor, TR-FRET): 22 nM

Cc1nc(Nc2ccc3c(c2)CC(=O)N3)c2ccccc2n1
IC50 (PIK3CA; enzyme activity, inhibitor, ADP detection): 56 nM

COc1cnc2c(cc(C(=O)NCc3ccc(Cl)cc3)c(=O)n2CC(=O)N2CC(C)(F)C2)n1
IC50 (DNA polymerase catalytic subunit; enzyme activity, inhibitor): 954 nM

COc1cc2ncnc(Nc3ccc4c(c3)/C(=C/c3cccc(Cl)c3)C(=O)N4C)c2cc1OC
IC50 (PIK3CB; enzyme activity, inhibitor, ADP detection): 110 nM

CN(C)C(=O)CN1CCN(c2cnc3c(cc(C(=O)NCc4ccc(Cl)cc4)c(=O)n3CC(=O)N3CC(C)(F)C3)n2)C1=O
IC50 (DNA polymerase catalytic subunit; enzyme activity, inhibitor): 328 nM

Cc1nc(N(C)c2ccc3c(c2)/C(=C/c2ccccc2Cl)C(=O)N3C)c2ccccc2n1
IC50 (PIK3CA; enzyme activity, inhibitor, ADP detection): 53.4 nM

COc1cc(C)c2cc(C(=O)NS(=O)(=O)c3ccc(C)cc3)oc2c1
IC50 (Histone acetyltransferase KAT6B; enzyme activity, inhibitor, TR-FRET): 262 nM

Cc1nc(Nc2ccc3c(c2)C(C)(C)C(=O)N3)c2ccccc2n1
IC50 (PIK3CA; enzyme activity, inhibitor, ADP detection): 195 nM

COc1cc(C)c2cc(C(=O)NS(=O)(=O)c3ccc(Cl)cc3)oc2c1
IC50 (Histone acetyltransferase KAT6B; enzyme activity, inhibitor, TR-FRET): 237 nM

Cc1nc(Nc2ccc3c(c2)/C(=C/c2ccccc2Cl)C(=O)N3)c2ccccc2n1
IC50 (PIK3CB; enzyme activity, inhibitor, ADP detection): 90.2 nM

Cc1coc2c1C(=O)C(=O)c1c-2ccc2c(C)cccc12
IC50 (NOX5; enzyme activity, inhibitor): 3900 nM
